“And” between values parts separate entries of the source, which are not always exact repeats. Equal entries are not always repeated.
Key:
[1] = system: Rattus norvegicus; experiment: Percent increase in liver weight in rats when administered perorally; format: functional
[2] = system: Rattus norvegicus; experiment: Percent change in total cholesterol concentration in serum from hypercholesterolemic rats at dose 23 mg/kg (po); format: functional
How it was run: (§1)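 Rats were fed 1.5% cholesterol/0.5% cholic acid diet for 7 days, with compounds given by gavage over the last 4 days as a 0.5% Methocel suspension (0.5 mL/100 g). Rats were fasted overnight, killed on day 8 and bled under light CO₂ anesthesia. HDL was isolated by heparin-MnCl₂ precipitation (8000 rpm, 15 min, 4 °C). Total and HDL cholesterol were measured enzymatically-colorimetrically; % change vs control.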

[3] = system: Rattus norvegicus; experiment: Percent change in high density lipoproteins cholesterol concentration in serum from hypercholesterolemic rats at dose 23 mg/kg (po); format: functional; how it was run: as §1
[4] = system: Rattus norvegicus; experiment: Percent change in total cholesterol concentration in serum from hypercholesterolemic rats at dose 50 mg/kg (po); format: functional
[5] = system: Rattus norvegicus; experiment: Percent change in high density lipoproteins cholesterol concentration in serum from hypercholesterolemic rats at dose 50 mg/kg (po); format: functional; how it was run: as §1
[6] = system: Rattus norvegicus; experiment: Percent change in total cholesterol concentration in serum from hypercholesterolemic rats at dose 45 mg/kg (po); format: functional
[7] = system: Rattus norvegicus; experiment: Percent change in high density lipoproteins cholesterol concentration in serum from hypercholesterolemic rats at dose 45 mg/kg (po); format: functional; how it was run: as §1
[8] = system: Rattus norvegicus; experiment: Percent change in high density lipoproteins cholesterol concentration in serum from hypercholesterolemic rats at dose 35 mg/kg (po); format: functional; how it was run: as §1
[9] = system: Rattus norvegicus; experiment: Percent change in total cholesterol concentration in serum from hypercholesterolemic rats at dose 35 mg/kg (po); format: functional
[10] = system: Rattus norvegicus; experiment: Compound was tested for Hepatic peroxisomal proliferation effect in male rats treated for 7 days at dose 50 mg/kg catalase activity (per mg) of protein; format: functional
How it was run: (§2)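 Male OFA-ICO SD rats received oral doses of 50 mg/kg/day for 1 week. Liver was homogenized in 0.25 M sucrose-0.01 M phosphate-0.1% ethanol, pH 7, then diluted in incubation buffer with 0.1% Triton X-100 and centrifuged. Supernatants were assayed for catalase (K, sec⁻¹), carnitine acetyltransferase (nmol CoASH/min) and cyanide-insensitive palmitoyl-CoA oxidation (nmol NAD⁺ reduced/min). Mean ± SEM of three rats; Dunnett's test.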

[11] = species: Rattus norvegicus; experiment: Compound was tested in vitro for inhibition of Cholesterol biosynthesis in rat liver slices, % inhibition of [14C]acetate incorporation in neutral lipids at 2 e10-4 concentration; format: functional
How it was run: (§3)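 Liver slices (250 mg) from fed male rats were incubated in Krebs-Ringer bicarbonate, pH 7.4, with 4 mM [2-¹⁴C]acetate under 95% O₂-5% CO₂. Compounds were tested at a final 2 × 10⁻⁴ M, or 5 × 10⁻⁵ M for one compound. ¹⁴C incorporation into cholesterol and into petroleum-ether-soluble nonsaponifiable neutral lipids gave % inhibition; mean of four determinations.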

[12] = system: Rattus norvegicus; experiment: Compound was tested for Enzyme induction effect in male rats treated for 5 days at dose 50 mg/kg aniline p-hydroxylase activity(per g) of liver; format: functional
How it was run: (§4)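 Male OFA-ICO SD rats were dosed orally for 5 days, with test compounds at 50 mg/kg/day and sodium phenobarbital at 75 mg/kg/day. Liver was homogenized in 1.15% KCl-0.01 M phosphate, pH 7.5. Microsomes were spun from the 9000g supernatant at 105000g and assayed for protein, cytochrome P-450, aniline p-hydroxylation (µmol p-aminophenol/20 min) and aminopyrine N-demethylation (µmol HCHO/5 min). Liver/body weight was also recorded. Mean ± SEM of four rats; Dunnett's test.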

[13] = system: Rattus norvegicus; experiment: Compound was tested for Hepatic peroxisomal proliferation effect in male rats treated for 7 days at dose 50 mg/kg carnitine acetyl transferase activity(per mg) of protein; format: functional; how it was run: as §2
[14] = system: Rattus norvegicus; experiment: Compound was tested for Hepatic peroxisomal proliferation effect in male rats treated for 7 days at dose 50 mg/kg palmitoyl-CoA oxidation activity(per mg) of protein; format: functional; how it was run: as §2
[15] = species: Rattus norvegicus; experiment: Compound was tested in vitro for inhibition of Cholesterol biosynthesis in rat liver slices, % inhibition of [14C]-acetate incorporation in cholesterol at 2 e10-4 concentration; format: functional; how it was run: as §3
[16] = Compound was tested for Hepatic peroxisomal proliferation effect in male rats treated for 7 days at dose 50 mg/kg ratio of % liver weight to % body weight; format: functional
[17] = system: Rattus norvegicus; experiment: Compound was tested for Enzyme induction effect in male rats treated for 5 days at dose 50 mg/kg concentration of microsomal proteins (mg/g) of liver; format: functional, organism-based; set-up: dose 50 mg/kg; how it was run: as §4
[18] = Percent change in high density lipoprotein cholesterol
[19] = system: Rattus norvegicus; experiment: Compound was tested for Enzyme induction effect in male rats treated for 5 days at dose 50 mg/kg aminopyrine N-demethylase activity (per g) of liver; format: functional; how it was run: as §4
[20] = system: Rattus norvegicus; experiment: Percent increase in liver weight in rats when a 50 mg/Kg dose was administered; format: functional
[21] = system: Rattus norvegicus; experiment: Percent change in low density lipoproteins cholesterol concentration in serum from normocholesterolemic rats at dose 50 mg/kg (po)
[22] = system: Rattus norvegicus; experiment: Compound was tested for Enzyme induction effect in male rats treated for 5 days at dose 50 mg/kg concentration of cytochrome […]( mmol/mg) of protein; format: functional; how it was run: as §4
[23] = system: Rattus norvegicus; experiment: Compound was tested for Hepatic peroxisomal proliferation effect in male rats treated for 7 days at dose 50 mg/kg concentration of hepatic proteins(mg/g) in liver; format: functional, organism-based; set-up: dose 50 mg/kg
[24] = system: Rattus norvegicus; experiment: Percent change in triglyceride concentration in serum from normocholesterolemic rats at dose 50 mg/kg (po)
[25] = Compound was tested for Enzyme induction effect in male rats treated for 5 days at dose 50 mg/kg; ratio of % liver weight to % body weight; format: functional; how it was run: as §4
[26] = system: Rattus norvegicus; experiment: Percent change in high density lipoproteins cholesterol concentration in serum from hypercholesterolemic rats at dose 25 mg/kg (po); format: functional; how it was run: as §1
[27] = system: Rattus norvegicus; experiment: Percent change in total cholesterol concentration in serum from hypercholesterolemic rats at dose 25 mg/kg (po); format: functional; how it was run: as §1

## O=C1c2cc(-c3ccccc3)ccc2CCC1n1ccnc1 (stereo not drawn)
[1]
  Change: 2%
[2]
  Change: 4%
[3]
  Change: 8%

## O=C1c2ccc(O)cc2CCC1n1ccnc1 (stereo not drawn)
[4]
  Change: 30%
[1]
  Change: -3%
[5]
  Change: 12%

## O=C(O)c1ccc2c(c1)C(=O)C(n1ccnc1)CC2 (stereo not drawn)
[6]
  Change: -5%
[7]
  Change: -9%
[1]
  Change: -3%

## Cc1cc(Br)c2c(c1)C(=O)C(n1ccnc1)CO2 (stereo not drawn)
[6]
  Change: -15%
[1]
  Change: 7%
[5]
  Change: 21%

## CCCc1cc2c(cc1OC)OC(C)C(n1ccnc1)C2=O (stereo not drawn)
[8]
  Change: 152%
[1]
  Change: 24%
[9]
  Change: -57%

## O=C1c2cc(O)cc(Br)c2OCC1n1ccnc1 (stereo not drawn)
[4]
  Change: 2%
[1]
  Change: -1%
[5]
  Change: 1%

## CC1Oc2cc(O)ccc2C(=O)C1n1ccnc1 (stereo not drawn)
[4]
  Change: -22%
[1]
  Change: 3%
[5]
  Change: 2%

## O=C1c2cc(Cl)ccc2OCC1n1cccn1 (stereo not drawn)
[4]
  Change: 35%
[1]
  Change: 6%
[5]
  Change: 13%

## O=C1c2ccsc2CCC1n1ccnc1 (stereo not drawn)
[4]
  Change: 17%
[5]
  Change: 2%

## O=C1c2cc(Cl)ccc2OCC1n1ccnc1 (stereo not drawn)
[10]
  Activity: 42.1
[11]
  Inhibition: 0%
[12]
  Activity: 0.93
[13]
  Activity: 2.9
[14]
  Activity: 4.1
[15]
  Inhibition: 0%
[16]
  Ratio: 4.36%
[1]
  Change: 28%
[17]
  Concentration: 42.5
[18]
  Percent change in HDL cholesterol: 153
[19]
  Activity: 2.98
[20]
  Change: 34%
[21]
  Change: -53%
[22]
  Activity: 2.46
[23]
  Concentration: 216
[24]
  Change: -46%
[25]
  Ratio: 4.4%

## CCCc1cc2c(cc1O)OC(C)C(n1ccnc1)C2=O (stereo not drawn)
[26]
  Change: 28%
[1]
  Change: 8%
[27]
  Change: -15%

## Cc1nccn1C1COc2ccc(Cl)cc2C1=O (stereo not drawn)
[4]
  Change: 39%
[1]
  Change: 14%
[5]
  Change: 23%

## O=C1c2ccccc2CCC1n1ccnc1 (stereo not drawn)
[4]
  Change: -34%
[1]
  Change: 13%
[5]
  Change: 94%

## O=C1c2ccccc2OC(c2cccnc2)C1n1ccnc1 (stereo not drawn)
[4]
  Change: -4%
[1]
  Change: 4%
[5]
  Change: 12%

## CC1Oc2c(Br)cc(C(=O)O)cc2C(=O)C1n1ccnc1 (stereo not drawn)
[4]
  Change: -23%
[1]
  Change: 4%
[5]
  Change: -11%

## CC1Cc2ccccc2C(=O)C1n1ccnc1 (stereo not drawn)
[4]
  Change: -54%
[1]
  Change: 26%
[5]
  Change: 102%

## O=C1c2cc([N+](=O)[O-])ccc2CCC1n1ccnc1 (stereo not drawn)
[4]
  Change: -16%
[1]
  Change: 5%
[5]
  Change: 23%

## COc1ccc2c(c1)C(=O)C(n1ccnc1)CC2 (stereo not drawn)
[4]
  Change: -40%
[1]
  Change: 10%
[5]
  Change: 52%

## O=C1c2cc(Br)cc(Br)c2OCC1n1ccnc1 (stereo not drawn)
[4]
  Change: -68%
[1]
  Change: 29%
[5]
  Change: 171%

## Cc1ccc2c(c1)C(=O)C(n1ccnc1)CO2 (stereo not drawn)
[4]
  Change: 7%
[5]
  Change: 32%

## OC1c2cc(Cl)ccc2OCC1n1ccnc1 (stereo in doubt; 40)
[11]
  Inhibition: 0%
[4]; 50 mg/kg
  Change: -42% and -19%
[15]
  Inhibition: 0%
[1]
  Change: 24%
[18]
  Percent change in HDL cholesterol: 123
[20]
  Change: 24%
[21]
  Change: -50%
[24]
  Change: -36%

## COc1ccc2c(c1)C(O)C(n1ccnc1)CC2 (stereo not drawn)
[4]
  Change: -24%
[1]
  Change: 21%
[5]
  Change: 88%

— ChEMBL document CHEMBL1123418, “N-imidazolylchroman-4-ones, N-imidazolyl-1-tetralones, and their alcohols as hypolipemic agents raising high-density lipoproteins” (1986)
